Laboratory results reported in ChEMBL document CHEMBL4184236, “Design, synthesis and biological evaluation of matrine derivatives as potential anticancer agents” (Bioorg Med Chem Lett, 2018).

Tests used:
Format in all cases: functional, cell-based
SMMC-7721 = assay: Anticancer activity against human SMMC7721 cells assessed as reduction in cell viability incubated for 48 hrs MTT assay; details: SMMC-7721, 48 h
Outline: (§1)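 MTT assay on human hepatocarcinoma SMMC-7721, lung carcinoma A549 and nasopharyngeal carcinoma CNE2 cells, with matrine as comparator and cisplatin as positive control. IC50 is the concentration that lowers optical density of treated cells by 50% versus untreated cells, given as the mean ± SD of three experiments.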

A549 = assay: Anticancer activity against human A549 cells assessed as reduction in cell viability incubated for 48 hrs MTT assay; details: A549, 48 h; outline: as §1
CNE-2 = assay: Anticancer activity against human CNE2 cells assessed as reduction in cell viability incubated for 48 hrs MTT assay; details: CNE-2, 48 h; outline: as §1

Row | IC50 (SMMC-7721) [µM] | IC50 (A549) [µM] | SMILES | IC50 (CNE-2) [µM]
1 | 27 | 30.2 | O=C1/C(=C/c2ccc3c(ccn3Cc3ccc4ccccc4c3)c2)CC[C@@H]2[C@H]3CCCN4CCC[C@@H](CN12)[C@@H]34 | 14.3
2 | 20.3 | 23.9 | O=C1/C(=C/c2cccn2Cc2ccc3ccccc3c2)CC[C@@H]2[C@H]3CCCN4CCC[C@@H](CN12)[C@@H]34 | 14.7
3 | 6.83 | 7.07 | O=C1/C(=C/c2cccc3c2ccn3Cc2cccc(Cl)c2)CC[C@@H]2[C@H]3CCCN4CCC[C@@H](CN12)[C@@H]34 | 6.64
4 | 8.01 | 11.2 | COc1ccc(Cn2cc(/C=C3\CC[C@@H]4[C@H]5CCCN6CCC[C@@H](CN4C3=O)[C@@H]56)c3ccccc32)cc1 | 8.43
5 | 25.8 | 29.9 | O=C1/C(=C/c2ccc3c(ccn3Cc3cccc(Cl)c3)c2)CC[C@@H]2[C@H]3CCCN4CCC[C@@H](CN12)[C@@H]34 | 14.6
6 | 13.7 | 15.3 | COc1cccc(Cn2cc(/C=C3\CC[C@@H]4[C@H]5CCCN6CCC[C@@H](CN4C3=O)[C@@H]56)c3ccccc32)c1 | 9.31
7 | 34 | 31.6 | O=C1/C(=C/c2cccn2Cc2ccc(F)cc2)CC[C@@H]2[C@H]3CCCN4CCC[C@@H](CN12)[C@@H]34 | 26.4

The next lines start with the compound.

Row | SMILES | IC50 (SMMC-7721) [µM] | IC50 (A549) [µM] | IC50 (CNE-2) [µM]
8 | Cc1ccccc1Cn1cccc1/C=C1\CC[C@@H]2[C@H]3CCCN4CCC[C@@H](CN2C1=O)[C@@H]34 | 22.4 | 29.3 | 28.4
9 | O=C1/C(=C/c2cn(Cc3ccc(Br)cc3)c3ccccc23)CC[C@@H]2[C@H]3CCCN4CCC[C@@H](CN12)[C@@H]34 | 16.8 | 18.1 | 14.7
10 | CC(C)(C)c1cc(Cn2cccc2/C=C2\CC[C@@H]3[C@H]4CCCN5CCC[C@@H](CN3C2=O)[C@@H]45)cc(C(C)(C)C)c1 | > 40 | > 40 | > 40
11 | Cc1ccc(Cn2cccc2/C=C2\CC[C@@H]3[C@H]4CCCN5CCC[C@@H](CN3C2=O)[C@@H]45)cc1 | 27.9 | 24.4 | 21.9
12 | O=C1/C(=C/c2cn(Cc3ccc(OC(F)(F)F)cc3)c3ccccc23)CC[C@@H]2[C@H]3CCCN4CCC[C@@H](CN12)[C@@H]34 | 6.82 | 7.03 | 6.64
13 | O=C1/C(=C/c2cn(Cc3ccc4ccccc4c3)c3ccc(Br)cc23)CC[C@@H]2[C@H]3CCCN4CCC[C@@H](CN12)[C@@H]34 | 8.65 | 9.74 | 12.5
14 | CC(C)(C)c1ccc(Cn2cc(/C=C3\CC[C@@H]4[C@H]5CCCN6CCC[C@@H](CN4C3=O)[C@@H]56)c3ccccc32)cc1 | 9.55 | 9.68 | 7.73
15 | O=C1/C(=C/c2cccn2Cc2ccccc2Cl)CC[C@@H]2[C@H]3CCCN4CCC[C@@H](CN12)[C@@H]34 | 26 | 26.2 | 26.3
16 | COc1cc(Cn2cccc2/C=C2\CC[C@@H]3[C@H]4CCCN5CCC[C@@H](CN3C2=O)[C@@H]45)cc(OC)c1OC | 13.3 | 18.9 | 7.83
17 | COc1ccc2c(c1)c(/C=C1\CC[C@@H]3[C@H]4CCCN5CCC[C@@H](CN3C1=O)[C@@H]45)cn2Cc1ccccc1Cl | 6.21 | 6.33 | 6.06
18 | O=C1/C(=C/c2cccn2Cc2ccc(OCc3ccccc3)cc2)CC[C@@H]2[C@H]3CCCN4CCC[C@@H](CN12)[C@@H]34 | 12.9 | 13.1 | 10.8
